Drawing on ChEMBL document CHEMBL1152603, “Comparative molecular field analysis and synthetic validation of a hydroxyamide-propofol binding and functional block of neuronal voltage-dependent sodium channels” (Bioorg Med Chem, 2009), this text covers Activity and IC50 for six compounds.

The species entered for test [1] is Rattus norvegicus. Nature of the test: Displacement of [3H]-BTX-B from neuronal voltage-gated sodium channel binding site 2 in rat hippocampal neurons at 40 uM. It is filed as tissue-based. The settings on record: Hippocampus. In outline: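 Inhibition of specifically bound [3H]-BTX-B measured at a single concentration of 40 μM, run in duplicate, and expressed as percent inhibition.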
In general terms: Displacement assays read how much labelled ligand stays bound in the presence of the test substance.

Test [2] in a line: Displacement of [3H]-BTX-B from neuronal voltage-gated sodium channel binding site 2 in rat hippocampal neurons. In kind it is tissue-based, Hippocampus.
The species named for test [3] is Rattus norvegicus. As to the kind of experiment: Inhibition of voltage-gated sodium channel in rat hippocampal neurons assessed as blocked of sodium current elicited at -10 mV for […] from holding potential -90 mV at 50 uM measured after washout by patch clamp method. In kind it is tissue-based. As to conditions: Hippocampus. In outline: (§1)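 Hippocampi from E18 rat embryos were trypsin-dissociated and plated on poly-L-lysine coverslips, then kept over a glial monolayer in serum-free MEM with N2 for up to 4 weeks. Whole-cell patch clamp was used. Bath (mM): NaCl 30, choline Cl 110, TEA-Cl 30, CdCl2 0.1, pH 7.3. Cells were held at −90 mV for 5 min first. Tonic current block was measured at 50 μM (n=5–7), followed by washout.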

The species entered for test [4] is Rattus norvegicus. As to the kind of experiment: Inhibition of voltage-gated sodium channel in rat hippocampal neurons assessed as blocked of sodium current elicited at -10 mV for […] from holding potential -90 mV at 50 uM by patch clamp method. It is filed as tissue-based. The settings on record: Hippocampus. Details: scale not given: the % may be the effect or the level left. Put shortly: as §1
For orientation: The patch-clamp technique gives a direct electrical read-out from membranes.

Active and inactive are the calls of the source. The rule behind the calls is not given here.

In turn, `NC(=O)C(O)(c1ccccc1)C(F)(F)F` (stereo unspecified) displayed an Activity in the test filed under Rattus norvegicus [1] of 6.8%.
As for `CC(C)c1cccc(C(C)C)c1O`, in the test filed under Rattus norvegicus [1], the Activity was determined as 16.6%.
For `CC(C)c1cc(CCCCCCC(O)(C(N)=O)C(F)(F)F)cc(C(C)C)c1O` (stereo unspecified), in test [2], the IC50 (usually the point on the concentration scale where inhibition reaches its midpoint) is 5.7 µM. Further, in the test listed under Rattus norvegicus [1], the Activity came out at 71.4%. For the same compound, the outcome in the test filed under Rattus norvegicus [3] was inactive.
For `CC(C)c1cc(CCCCC(O)(C(N)=O)C(F)(F)F)cc(C(C)C)c1O` (stereo unspecified), the IC50 in test [2] is 22 µM. In addition, the Activity in the test filed under Rattus norvegicus [1] was determined as 67.1%; in the test filed under Rattus norvegicus [4], 59%. Further, in the test listed under Rattus norvegicus [3], the result was inactive.
Take `CC(C)c1cc(C(O)(C(N)=O)C(F)(F)F)cc(C(C)C)c1O` (stereo unspecified): in the test listed under Rattus norvegicus [1], the Activity was 24.5%.
Same read-out and setting: to `CC(C)c1cc(C2(C(F)(F)F)NC(=O)NC2=O)cc(C(C)C)c1O` (stereo unspecified) belongs 55.1%.
